Laboratory results published in ChEMBL document CHEMBL1130328, “Synthesis and pharmacological activity of deltorphin and dermorphin-related glycopeptides” (J Med Chem, 1997).

What was measured:
Mu-type opioid receptor = Mu-type opioid receptor (Rattus norvegicus, UniProt P33535); test: Opioid receptor mu 1 binding affinity by displacement of radioligand [3H][DAla,MePhe,Gly-ol]enkephalin (DAGO) from rat brain membrane synaptosomes; format: subcellular
In short: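 Rat brain (male Sprague–Dawley) P2 synaptosomes, preincubated to remove endogenous opioids and washed. Incubated 120 min at 22 °C, 1.6 mg protein, in duplicate, with 0.62 nM [3H]DPDPE (δ) or 0.68 nM [3H]DAGO (μ). Nonspecific binding with 1–2 μM unlabelled ligand. Filtration, scintillation counting. Five to seven concentrations. Ki from IC50 by Cheng–Prusoff, mean ± SE, n = 3–9.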

[1] = molecular target: Delta-type opioid receptor (Rattus norvegicus, UniProt P33533); test: Opioid receptor delta 1 binding affinity by displacement of radioligand [3H][D-Pen]-enkephalin (DPDPE) from rat brain membrane synaptosomes; format: subcellular
Chain of Delta-type opioid receptor (P33533 whole entry): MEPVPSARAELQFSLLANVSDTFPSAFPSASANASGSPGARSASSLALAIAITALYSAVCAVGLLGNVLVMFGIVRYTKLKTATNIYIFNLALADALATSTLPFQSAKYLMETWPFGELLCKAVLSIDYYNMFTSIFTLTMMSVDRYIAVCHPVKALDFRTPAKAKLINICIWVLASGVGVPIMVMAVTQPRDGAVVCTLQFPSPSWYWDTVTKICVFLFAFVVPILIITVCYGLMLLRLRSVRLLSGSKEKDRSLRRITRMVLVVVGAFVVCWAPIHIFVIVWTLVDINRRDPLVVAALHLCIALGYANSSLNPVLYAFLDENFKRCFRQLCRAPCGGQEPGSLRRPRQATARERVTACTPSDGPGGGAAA

Cavia porcellus = organism: Cavia porcellus; test: Bioactivity in vitro in guinea pig ileum (GPI) isolated organ preparation; format: functional
In short: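 Guinea pig ileum segment (2–3 cm) in 20 mL bath with 70 μM hexamethonium and 0.125 μM mepyramine, 95% O2/5% CO2, 36 °C. Transmural stimulation 0.5 ms pulses at 0.1 Hz, 1.5× maximal-twitch voltage. 1 g load, 45 min equilibration, isotonic recording. Dose–response curves run against a reference agonist. Means of six experiments.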

Oryctolagus cuniculus = organism: Oryctolagus cuniculus; test: Bioactivity in vitro in rabbit jejunum (RJ) isolated organ preparation; format: functional
In short: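 Rabbit jejunum on isotonic transducer under 1 g load, equilibrated 45 min while recording spontaneous activity without washing. Dose–response curves run against a reference agonist. At least four jejunum preparations, each from a different rabbit. Means of six experiments.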

Chain of Mu-type opioid receptor (P33535 whole entry): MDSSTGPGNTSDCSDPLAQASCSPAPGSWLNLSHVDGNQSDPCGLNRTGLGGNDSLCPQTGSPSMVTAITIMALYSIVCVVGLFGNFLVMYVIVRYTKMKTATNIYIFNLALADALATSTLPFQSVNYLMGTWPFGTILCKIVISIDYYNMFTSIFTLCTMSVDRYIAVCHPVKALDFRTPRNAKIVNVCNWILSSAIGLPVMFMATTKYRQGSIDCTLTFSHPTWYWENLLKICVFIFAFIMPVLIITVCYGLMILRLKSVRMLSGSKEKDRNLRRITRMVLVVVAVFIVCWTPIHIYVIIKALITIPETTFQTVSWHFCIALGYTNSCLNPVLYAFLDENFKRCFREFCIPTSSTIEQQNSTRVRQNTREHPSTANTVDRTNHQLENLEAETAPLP

SMILES	Ki (Mu-type opioid receptor) [nM]	Ki [1] [nM]	IC50 (Cavia porcellus) [nM]	IC50 (Oryctolagus cuniculus) [nM]
C[C@H](O[C@H]1O[C@@H](CO)[C@H](O)[C@@H](O)[C@@H]1O)[C@H](NC(=O)[C@@H]1CCCN1C(=O)[C@H](Cc1ccc(O)cc1)NC(=O)CNC(=O)[C@H](Cc1ccccc1)NC(=O)[C@@H](C)NC(=O)[C@@H](N)Cc1ccc(O)cc1)C(=O)NCC(N)=O	0.29	67	3.1	–
CC(=O)OC[C@@H]1O[C@H](O[C@@H](C)[C@H](NC(=O)[C@@H](NC(=O)[C@@H](NC(=O)[C@H](CC(=O)O)NC(=O)[C@H](Cc2ccccc2)NC(=O)[C@@H](C)NC(=O)[C@@H](N)Cc2ccc(O)cc2)C(C)C)C(C)C)C(=O)NCC(N)=O)[C@@H](OC(C)=O)[C@H](OC(C)=O)[C@H]1OC(C)=O	635	1.3	–	890
CC(=O)OC[C@@H]1O[C@H](O[C@H](C)[C@H](NC(=O)[C@@H]2CCCN2C(=O)[C@H](Cc2ccc(O)cc2)NC(=O)CNC(=O)[C@H](Cc2ccccc2)NC(=O)[C@@H](C)NC(=O)[C@@H](N)Cc2ccc(O)cc2)C(=O)NCC(N)=O)[C@@H](OC(C)=O)[C@H](OC(C)=O)[C@H]1OC(C)=O	0.46	86.8	22.1	–
CC(C)[C@H](NC(=O)[C@H](CC(=O)O)NC(=O)[C@H](Cc1ccccc1)NC(=O)[C@@H](C)NC(=O)[C@@H](N)Cc1ccc(O)cc1)C(=O)N[C@H](C(=O)N[C@H](C(=O)NCC(N)=O)[C@@H](C)O[C@H]1O[C@H](CO)[C@@H](O)[C@H](O)[C@H]1O)C(C)C	579	1.55	–	995
C[C@@H](NC(=O)[C@@H](N)Cc1ccc(O)cc1)C(=O)N[C@@H](Cc1ccccc1)C(=O)N[C@H](C(=O)N[C@@H](Cc1ccc(O)cc1)C(=O)N1CCC[C@H]1C(=O)N[C@@H](CO)C(N)=O)[C@@H](C)O[C@H]1O[C@H](CO)[C@@H](O)[C@H](O)[C@H]1O	1700	1760	3400	–
CC(=O)OC[C@H]1O[C@H](O[C@H](C)[C@H](NC(=O)[C@H](Cc2ccccc2)NC(=O)[C@@H](C)NC(=O)[C@@H](N)Cc2ccc(O)cc2)C(=O)N[C@H](C(=O)N[C@H](C(=O)NCC(N)=O)C(C)C)C(C)C)[C@H](OC(C)=O)[C@@H](OC(C)=O)[C@@H]1OC(C)=O	1520	2110	–	> 4000
CC(C)[C@H](NC(=O)[C@@H](NC(=O)[C@@H](NC(=O)[C@H](Cc1ccccc1)NC(=O)[C@@H](C)NC(=O)[C@@H](N)Cc1ccc(O)cc1)[C@@H](C)O[C@H]1O[C@H](CO)[C@@H](O)[C@@H](O)[C@H]1O)C(C)C)C(=O)NCC(N)=O	1990	9500	–	> 4000
CC(=O)OC[C@H]1O[C@H](O[C@H](C)[C@H](NC(=O)[C@H](Cc2ccccc2)NC(=O)[C@@H](C)NC(=O)[C@@H](N)Cc2ccc(O)cc2)C(=O)N[C@@H](Cc2ccc(O)cc2)C(=O)N2CCC[C@H]2C(=O)N[C@@H](CO)C(N)=O)[C@H](OC(C)=O)[C@H](OC(C)=O)[C@H]1OC(C)=O	4400	22600	> 4000	–
CC(C)[C@H](NC(=O)[C@H](CC(=O)O)NC(=O)[C@H](Cc1ccccc1)NC(=O)[C@@H](C)NC(=O)[C@@H](N)Cc1ccc(O)cc1)C(=O)N[C@H](C(=O)NCC(N)=O)C(C)C [DELTORPHIN C]	–	–	–	510
C[C@@H](NC(=O)[C@@H](N)Cc1ccc(O)cc1)C(=O)N[C@@H](Cc1ccccc1)C(=O)NCC(=O)N[C@@H](Cc1ccc(O)cc1)C(=O)N1CCC[C@H]1C(=O)N[C@@H](CO)C(N)=O [DERMORPHIN]	0.28	–	2.1	–
